Experimental findings from ChEMBL document CHEMBL1157963, “Characterization of pentasaccharide glycosides from the roots of Ipomoea arborescens” (2006) are described below.

Holding throughout (format): functional
What all share (details): read-out: ED50 (the source's name)

One test concerns HCT-15. As to the kind of experiment: Cytotoxicity against human HCT15 cells. The gist of the method: (§1)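 Cultured human carcinoma lines were used: colon HCT-15, cervical UISO-SQC-1 and ovarian OVCAR-5. Cells were exposed to a series of concentrations of the purified glycosides, and the cell inhibitory concentration was determined. Maintenance and assay details follow an earlier procedure that is not given here.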

Test [1] in a line: Cytotoxicity against human UISO-SQC1 cells. The procedure, abridged: as §1
Another test concerns OVCAR-5. As to the kind of experiment: Cytotoxicity against human OVCAR5 cells. The gist of the method:
as §1

SMILES strings stand for the structures. Converted amounts (≈) assume the structure as drawn.

For the compound `CCCCCCCCCCCC(=O)O[C@H]1[C@H](O[C@@H]2[C@@H](O)[C@H]3OC(=O)CCCCCCCCCC(CCCCC)O[C@@H]4O[C@H](CO)[C@@H](O)[C@H](O)[C@H]4O[C@H]3O[C@H]2C)O[C@@H](C)[C@H](O[C@@H]2O[C@@H](C)[C@H](O)[C@@H](OC(=O)C(C)C(C)O)[C@H]2O[C@H]2O[C@H](CO)[C@@H](O)[C@H](O)[C@H]2O)[C@H]1O` (some centres undefined) [ARBORESIN 1], the EC50 in the test on HCT-15 is more than 5 µg/mL; in test [1] it was more than 5 µg/mL; in the test with OVCAR-5, 5 µg/mL (≈ 3.85 µM).
As to `CCCCCCCCCCCC(=O)O[C@H]1[C@H](O[C@@H]2[C@@H](O)[C@H]3OC(=O)CCCCCCCCCC(CCCCC)O[C@@H]4O[C@H](CO)[C@@H](O)[C@H](O)[C@H]4O[C@H]3O[C@H]2C)O[C@@H](C)[C@H](O[C@@H]2O[C@@H](C)[C@H](OC(C)=O)[C@@H](OC(=O)C(C)C(C)O)[C@H]2O[C@H]2O[C@H](CO)[C@@H](O)[C@H](O)[C@H]2O)[C@H]1O` (some centres undefined) [ARBORESIN 2], the EC50 in the test with HCT-15 was more than 5 µg/mL; in test [1], more than 5 µg/mL; with OVCAR-5, 4.2 µg/mL (≈ 3.13 µM).
As to `CCCCCCCCCCCC(=O)O[C@H]1[C@H](O[C@@H]2[C@@H](O)[C@H]3OC(=O)CCCCCCCCCC(CCCCC)O[C@@H]4O[C@H](CO)[C@@H](O)[C@H](O)[C@H]4O[C@H]3O[C@H]2C)O[C@@H](C)[C@H](O[C@@H]2O[C@@H](C)[C@H](OC(=O)CC)[C@@H](OC(=O)C(C)C(C)O)[C@H]2O[C@H]2O[C@H](CO)[C@@H](O)[C@H](O)[C@H]2O)[C@H]1O` (some centres undefined) [ARBORESIN 3], the EC50 (with HCT-15; in test [1]; with OVCAR-5) was more than 5 µg/mL in each case.
Turning to `CCCCCCCCCCCC(=O)O[C@H]1[C@H](O[C@@H]2[C@@H](O)[C@H]3OC(=O)CCCCCCCCCC(CCCCC)O[C@@H]4O[C@H](CO)[C@@H](O)[C@H](O)[C@H]4O[C@H]3O[C@H]2C)O[C@@H](C)[C@H](O[C@@H]2O[C@@H](C)[C@H](OC(=O)CCC)[C@@H](OC(=O)C(C)C(C)O)[C@H]2O[C@H]2O[C@H](CO)[C@@H](O)[C@H](O)[C@H]2O)[C@H]1O` (some centres undefined) [ARBORESIN 4], the EC50 (in the test with HCT-15; in test [1]; in the test on OVCAR-5) was more than 5 µg/mL each time.
Turning to `CCCCCCCCCCCC(=O)O[C@H]1[C@H](O[C@@H]2[C@@H](O)[C@H]3OC(=O)CCCCCCCCCC(CCCCC)O[C@@H]4O[C@H](CO)[C@@H](O)[C@H](O)[C@H]4O[C@H]3O[C@H]2C)O[C@@H](C)[C@H](O[C@@H]2O[C@@H](C)[C@H](OC(=O)C(C)CC)[C@@H](OC(=O)C(C)C(C)O)[C@H]2O[C@H]2O[C@H](CO)[C@@H](O)[C@H](O)[C@H]2O)[C@H]1O` (some centres undefined) [ARBORESIN 5], the EC50 (in the test on HCT-15; in test [1]; with OVCAR-5) was more than 5 µg/mL throughout.
In the case of `C/C=C/C(=O)O[C@@H]1[C@@H](OC(=O)C(C)C(C)O)[C@@H](O[C@H]2O[C@H](CO)[C@@H](O)[C@H](O)[C@H]2O)[C@H](O[C@@H]2[C@@H](O)[C@@H](OC(=O)CCCCCCCCCCC)[C@H](O[C@@H]3[C@@H](O)[C@H]4OC(=O)CCCCCCCCCC(CCCCC)O[C@@H]5O[C@H](C)[C@@H](O)[C@H](O)[C@H]5O[C@H]4O[C@H]3C)O[C@H]2C)O[C@H]1C` (some centres undefined) [MURUCIN 7], the results for the EC50 (in the test with HCT-15; in test [1]; in the test on OVCAR-5) were more than 5 µg/mL, more than 5 µg/mL and 4.5 µg/mL (≈ 3.33 µM), respectively.
`C/C=C(\C)C(=O)O[C@@H]1[C@@H](OC(=O)C(C)C(C)O)[C@@H](O[C@H]2O[C@H](CO)[C@@H](O)[C@H](O)[C@H]2O)[C@H](O[C@@H]2[C@@H](O)[C@@H](OC(=O)CCCCCCCCCCC)[C@H](O[C@@H]3[C@@H](O)[C@H]4OC(=O)CCCCCCCCCC(CCCCC)O[C@@H]5O[C@H](C)[C@@H](O)[C@H](O)[C@H]5O[C@H]4O[C@H]3C)O[C@H]2C)O[C@H]1C` (some centres undefined) [MURUCIN 8]: the EC50 (in the test with HCT-15; in test [1]; in the test with OVCAR-5) was more than 5 µg/mL throughout.
`CCCCCCCCCCCC(=O)O[C@H]1[C@H](O[C@@H]2[C@@H](O)[C@H]3OC(=O)CCCCCCCCCC(CCCCC)O[C@@H]4O[C@H](C)[C@@H](O)[C@H](O)[C@H]4O[C@H]3O[C@H]2C)O[C@@H](C)[C@H](O[C@@H]2O[C@@H](C)[C@H](O)[C@@H](O)[C@H]2O[C@H]2O[C@H](CO)[C@@H](O)[C@H](O)[C@H]2O)[C@H]1O` (some centres undefined) [MURUCIN 9]: the EC50 with HCT-15 is more than 5 µg/mL; in test [1], more than 5 µg/mL; in the test with OVCAR-5, 4 µg/mL (≈ 3.38 µM).
